pIC50: −log10 of the molar value. Values belong to the compound of their own block, whether it stands above or below them. Activity calls are given as the source filed them. The calls are words filed in the database; no cut-off is given here.
How the values were obtained:
MDA-MB-435 = assay: Cytotoxicity against human MDA-MB-435 cells assessed as cell growth inhibition after 72 hrs by MTT assay; format: functional, cell-based; settings: MDA-MB-435, 72 h
How it was run: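 MDA-MB-435 cells treated in triplicate with a range of concentrations for 72 h at 37°C, 5% CO2. Medium then replaced, MTT (5 mg/mL) added for 4 h, followed by overnight lysis in 10% SDS/5% isobutanol/12 mM HCl. Absorbance read at 590 nm; inhibition computed against control and blank wells. IC50 = concentration giving 50% growth inhibition, mean±SD of three experiments.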

[1] = biological target: DNA topoisomerase 2-alpha (Homo sapiens) (UniProt P11388); assay: Inhibition of human recombinant topoisomerase-2 alpha assessed as conversion of negatively supercoiled plasmid DNA pBR322 to relaxed DNA at 100 uM after 30 mins by agarose gel electrophoresis
How it was run: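 Recombinant human TOP2α (1 unit) incubated with 0.5 μg supercoiled pBR322 in 10 mM Tris-HCl pH 7.9, 50 mM NaCl, 50 mM KCl, 5 mM MgCl2, 1 mM EDTA, 1 mM ATP, BSA; 30 min at 30 °C. Stopped with 7 mM EDTA. Products resolved on 1% agarose in TAE at 5 V/cm for 2 h and stained with ethidium bromide. Performed at least in duplicate.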

[2] = biological target: DNA topoisomerase 2-alpha (Homo sapiens) (UniProt P11388); assay: Inhibition of human recombinant topoisomerase-2 alpha-mediated DNA cleavage using circular supercoiled plasmid DNA as substrate
[3] = biological target: DNA topoisomerase 2-alpha (Homo sapiens) (UniProt P11388); assay: Inhibition of human recombinant topoisomerase-2 alpha assessed as topoisomerase poison activity using circular supercoiled plasmid DNA as substrate
[4] = biological target: T1, Topoisomerase I (Bos taurus) (UniProt Q2HPH0); assay: Inhibition of calf thymus topoisomerase-1 assessed as conversion of negatively supercoiled plasmid DNA pBR322 to relaxed DNA at 100 uM after 30 mins by agarose gel electrophoresis
T1 sequence (whole entry): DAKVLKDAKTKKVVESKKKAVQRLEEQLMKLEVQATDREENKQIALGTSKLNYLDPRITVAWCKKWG
How it was run: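 Relaxation of 0.5 μg supercoiled pBR322 by 1 unit calf thymus TOP1 in 10 mM Tris-HCl pH 7.9, 150 mM NaCl, 0.1% BSA, 1 mM spermidine, 5% glycerol; 30 min at 37 °C. Reaction stopped with sarcosyl/bromophenol blue/glycerol. Products run on 1% agarose in TAE at 5 V/cm for 2 h and stained with ethidium bromide (0.5 μg/mL). Performed at least in duplicate.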

Chain of DNA topoisomerase 2-alpha (Homo sapiens) (P11388 whole entry): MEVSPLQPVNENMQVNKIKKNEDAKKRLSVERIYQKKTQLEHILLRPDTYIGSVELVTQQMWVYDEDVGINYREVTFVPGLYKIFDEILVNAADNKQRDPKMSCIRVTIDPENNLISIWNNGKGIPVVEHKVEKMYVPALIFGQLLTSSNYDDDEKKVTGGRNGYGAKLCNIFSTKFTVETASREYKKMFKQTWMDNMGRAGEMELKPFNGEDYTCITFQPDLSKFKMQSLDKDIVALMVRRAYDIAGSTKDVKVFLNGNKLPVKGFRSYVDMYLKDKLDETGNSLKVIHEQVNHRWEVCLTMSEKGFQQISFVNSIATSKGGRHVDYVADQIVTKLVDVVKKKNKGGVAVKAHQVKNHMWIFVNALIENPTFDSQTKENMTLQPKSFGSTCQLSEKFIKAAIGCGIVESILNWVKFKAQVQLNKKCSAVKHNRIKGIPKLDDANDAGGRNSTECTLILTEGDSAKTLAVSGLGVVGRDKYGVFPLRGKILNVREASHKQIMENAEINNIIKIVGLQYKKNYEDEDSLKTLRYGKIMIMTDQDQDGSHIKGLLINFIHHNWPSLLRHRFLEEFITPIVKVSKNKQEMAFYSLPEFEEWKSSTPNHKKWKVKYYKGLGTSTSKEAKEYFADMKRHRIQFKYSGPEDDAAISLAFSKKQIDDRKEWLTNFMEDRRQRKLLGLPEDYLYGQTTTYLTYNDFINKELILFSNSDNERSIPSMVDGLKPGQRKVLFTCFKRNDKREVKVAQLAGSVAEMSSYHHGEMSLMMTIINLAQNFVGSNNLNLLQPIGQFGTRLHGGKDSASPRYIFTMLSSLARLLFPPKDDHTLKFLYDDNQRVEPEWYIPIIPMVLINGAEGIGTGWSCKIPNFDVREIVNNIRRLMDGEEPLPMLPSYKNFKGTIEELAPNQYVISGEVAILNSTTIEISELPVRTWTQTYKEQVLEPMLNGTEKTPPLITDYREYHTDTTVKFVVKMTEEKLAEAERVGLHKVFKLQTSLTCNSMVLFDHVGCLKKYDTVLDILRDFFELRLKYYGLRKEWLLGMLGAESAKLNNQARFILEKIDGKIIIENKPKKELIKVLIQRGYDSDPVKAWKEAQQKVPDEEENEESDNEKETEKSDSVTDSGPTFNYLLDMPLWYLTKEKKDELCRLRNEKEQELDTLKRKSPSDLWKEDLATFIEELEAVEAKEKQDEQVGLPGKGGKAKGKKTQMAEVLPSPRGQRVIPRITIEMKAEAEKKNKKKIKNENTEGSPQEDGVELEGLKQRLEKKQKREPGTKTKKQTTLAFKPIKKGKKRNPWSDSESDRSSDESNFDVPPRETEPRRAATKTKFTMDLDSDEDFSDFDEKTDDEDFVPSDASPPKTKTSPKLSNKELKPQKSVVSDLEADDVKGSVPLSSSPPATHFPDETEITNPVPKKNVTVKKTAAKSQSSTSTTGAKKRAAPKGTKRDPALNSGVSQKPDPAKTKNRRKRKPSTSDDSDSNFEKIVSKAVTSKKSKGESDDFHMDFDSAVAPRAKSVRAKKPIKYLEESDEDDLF

SMILES: Oc1ccc(-c2ccc(-c3ccc(O)cc3)c(O)c2O)cc1
pIC50 (MDA-MB-435): < 4.00

SMILES: CCOc1c(-c2ccc(O)cc2)ccc(-c2ccc(O)cc2)c1OCC
pIC50 (MDA-MB-435): 4.38

SMILES: COC(=O)c1ccc(-c2ccc(-c3ccc(O)cc3)c(OC)c2OC)cc1O
pIC50 (MDA-MB-435): 4.68

inhibition [1]: Active
SMILES: COc1cc([C@@H]2c3cc4c(cc3[C@@H](O[C@@H]3O[C@@H]5CO[C@@H](C)O[C@H]5[C@H](O)[C@H]3O)[C@H]3COC(=O)[C@H]23)OCO4)cc(OC)c1O [ETOPOSIDE]
pIC50 (MDA-MB-435): 5.55

SMILES: COC(=O)c1cc(-c2ccc(-c3ccc(O)cc3)c(OC)c2OC)ccc1O
pIC50 (MDA-MB-435): 4.35

inhibition [1]: Active
SMILES: COc1c(-c2ccc(O)cc2)ccc(-c2ccc(O)cc2)c1OC
pIC50 (MDA-MB-435): 4.83

SMILES: COc1c(-c2ccc(O)cc2)ccc(-c2ccc(C(=O)O)c(O)c2)c1OC
pIC50 (MDA-MB-435): < 4.00

SMILES: COc1c(-c2ccc(O)c([N+](=O)[O-])c2)ccc(-c2ccc(O)c([N+](=O)[O-])c2)c1OC
pIC50 (MDA-MB-435): 4.21

SMILES: COc1ccc(-c2cccc(OC)c2OC)cc1OC
pIC50 (MDA-MB-435): 4.64

SMILES: CCOc1c(-c2ccc(OC)c(OC)c2)ccc(-c2ccc(OC)c(OC)c2)c1OCC
pIC50 (MDA-MB-435): < 4.00

SMILES: COc1ccc(-c2ccc(-c3ccc(OC)c(OC)c3)c(OC(C)=O)c2OC(C)=O)cc1OC
pIC50 (MDA-MB-435): < 4.00

SMILES: COc1ccc(-c2ccc(-c3ccc(C(=O)O)cc3)c(OC)c2OC)cc1OC
pIC50 (MDA-MB-435): < 4.00

SMILES: O=C(O)c1cc(-c2ccc(-c3ccc(O)cc3)c(O)c2O)ccc1O
pIC50 (MDA-MB-435): 4.00

SMILES: COc1ccc(-c2ccc(-c3ccc(OC)cc3)c(OC(C)=O)c2OC(C)=O)cc1
pIC50 (MDA-MB-435): 4.01

SMILES: O=C(O)c1ccc(-c2ccc(-c3ccc(O)cc3)c(O)c2O)cc1O
pIC50 (MDA-MB-435): 4.43

inhibition [2]: Active
inhibition [1]: Active
inhibition [4]: Active
SMILES: Oc1ccc(-c2ccc(-c3ccc(O)c(O)c3)c(O)c2O)cc1O
inhibition [3]: inactive
pIC50 (MDA-MB-435): 5.40

SMILES: O=[N+]([O-])c1cc(-c2ccc(O)c([N+](=O)[O-])c2)ccc1O
pIC50 (MDA-MB-435): < 4.00

SMILES: Oc1ccc(-c2ccc(-c3ccc(O)c(O)c3)c(O)c2O)cc1
pIC50 (MDA-MB-435): 5.39

SMILES: COc1ccc(-c2ccc(-c3ccc(OC)c(OC)c3)c(OC)c2OC)cc1OC
pIC50 (MDA-MB-435): 4.04

SMILES: COc1c(-c2ccc(O)cc2)ccc(-c2ccc(O)c(C(=O)O)c2)c1OC
pIC50 (MDA-MB-435): < 4.00

SMILES: O=C(O)c1ccc(-c2ccc(-c3ccc(O)c(O)c3)c(O)c2O)cc1
pIC50 (MDA-MB-435): < 4.00

— ChEMBL document CHEMBL3425454, “Synthesis, biological evaluation and modeling studies of terphenyl topoisomerase IIα inhibitors as anticancer agents” (Eur J Med Chem, 2015)
